Source: ChEMBL document CHEMBL4190394, “Discovery of Novel Pazopanib-Based HDAC and VEGFR Dual Inhibitors Targeting Cancer Epigenetics and Angiogenesis Simultaneously” (J Med Chem, 2018)
Activity calls are given as the source filed them. The calls are words filed in the database; no cut-off is given here.

Key:
Histone deacetylase = assay type: protein assay, Homo sapiens
[1] = molecular target: T1, Vascular endothelial growth factor receptor 2 (Homo sapiens, UniProt P35968); test: Inhibition of VEGFR-2 (unknown origin) at 0.2 uM after 40 mins by kinase-Glo assay relative to control
Procedure, shortened: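 VEGFR-2 tested at a single 200 nM concentration in a Kinase-Glo assay. Compound, kinase, substrate and ATP incubated 40 min at room temperature, then Kinase-Glo reagent added for 15 min and luminescence read. Inhibition rate reported. Replicates n ≥ 2.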

HT-29 [2] = test: Antiproliferative activity against human HT-29 cells after 72 hrs by MTT assay; assay type: functional, cell-based; conditions: HT-29, 72 h
ACHN = test: Antiproliferative activity against human ACHN cells after 72 hrs by MTT assay; assay type: functional, cell-based
AGS = test: Antiproliferative activity against human AGS cells after 72 hrs by MTT assay; assay type: functional, cell-based
HeLa = test: Antiproliferative activity against human HeLa cells after 72 hrs by MTT assay; assay type: functional, cell-based
PC-3 = test: Antiproliferative activity against human PC3 cells after 72 hrs by MTT assay; assay type: functional, cell-based; conditions: PC-3, 72 h
MDA-MB-231 = test: Antiproliferative activity against human MDA-MB-231 cells after 72 hrs by MTT assay; assay type: functional, cell-based; conditions: MDA-MB-231, 72 h
HT-1080 = test: Antiproliferative activity against human HT1080 cells after 72 hrs by MTT assay; assay type: functional, cell-based; conditions: HT-1080, 72 h
KG-1 = test: Antiproliferative activity against human KG1 cells after 72 hrs by MTT assay; assay type: functional, cell-based; conditions: KG-1, 72 h
HEL = test: Antiproliferative activity against human HEL cells after 72 hrs by MTT assay; assay type: functional, cell-based
MOLT-4 = test: Antiproliferative activity against human MOLT4 cells after 72 hrs by MTT assay; assay type: functional, cell-based; conditions: MOLT-4, 72 h
K562 = test: Antiproliferative activity against human K562 cells after 72 hrs by MTT assay; assay type: functional, cell-based; conditions: K562, 72 h
HUVEC [3] = test: Cytotoxicity activity against HUVEC after 72 hrs by MTT assay; assay type: cell-based; conditions: Homo sapiens
Procedure, shortened: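 HUVECs kept in RPMI1640 with 10% FBS at 37 °C, 5% CO2. Cells seeded the day before, grown 12 h, then exposed to a range of compound concentrations for 72 h. Then 0.5% MTT added for 4 h, formazan dissolved in DMSO, and absorbance read at 570 nm.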

Histone deacetylase 2 = Histone deacetylase 2 (Homo sapiens, UniProt Q92769)
[4] = molecular target: Protein deacetylase HDAC6 (Homo sapiens, UniProt Q9UBN7); test: Inhibition of HDAC6 (unknown origin) using fluorogenic Boc-Lys(acetyl)-AMC as substrate preincubated for 5 mins followed by substrate addition measured after 30 mins by fluorescence-based assay
Histone deacetylase 8 = Histone deacetylase 8 (Homo sapiens, UniProt Q9BY41); test: Inhibition of HDAC8 (unknown origin) using fluorogenic Boc-Lys(trifluoroacetyl)-AMC as substrate preincubated for 5 mins followed by substrate addition measured after 30 mins by fluorescence-based assay
[5] = molecular target: T1, Vascular endothelial growth factor receptor 2; test: Inhibition of VEGFR-2 (unknown origin) after 40 mins by kinase-Glo assay
Procedure, shortened: (§1)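 Kinase-Glo luminescent assay run by a contract lab. Compound, kinase, substrate and ATP diluted in kinase buffer and incubated 40 min at room temperature. IC50 obtained by nonlinear regression of normalized dose–response.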

[6] = molecular target: Vascular endothelial growth factor receptor 1 (Homo sapiens, UniProt P17948); test: Inhibition of VEGFR-1 (unknown origin) after 40 mins by kinase-Glo assay
Procedure, shortened: as §1

[7] = molecular target: Vascular endothelial growth factor receptor 3 (Homo sapiens, UniProt P35916); test: Inhibition of VEGFR-3 (unknown origin) after 40 mins by kinase-Glo assay
[8] = molecular target: Platelet-derived growth factor receptor beta (Homo sapiens, UniProt P09619); test: Inhibition of PDGFRbeta (unknown origin) after 40 mins by kinase-Glo assay
Procedure, shortened: as §1

[9] = molecular target: Fibroblast growth factor receptor 1 (Homo sapiens, UniProt P11362); test: Inhibition of FGFR1 (unknown origin) after 40 mins by kinase-Glo assay
[10] = molecular target: Macrophage colony-stimulating factor 1 receptor (Homo sapiens, UniProt P07333); test: Inhibition of C-fms (unknown origin) after 40 mins by kinase-Glo assay
[11] = molecular target: Mast/stem cell growth factor receptor Kit (Homo sapiens, UniProt P10721); test: Inhibition of C-kit (unknown origin) after 40 mins by kinase-Glo assay
Procedure, shortened: as §1

[12] = molecular target: T1, Vascular endothelial growth factor receptor 2; test: Inhibition of VEGF-stimulated VEGFR2 phosphorylation in human HUVEC cells at 100 nM preincubated for 2 hrs followed by VEGF stimulation by Western blot analysis; assay type: cell-based
Procedure, shortened: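 HUVECs pretreated 2 h with compound or DMSO, then stimulated with VEGF (50 ng/ml). Cells lysed in ice-cold RIPA and protein measured by BCA. Lysates run on SDS-PAGE and immunoblotted for phospho-VEGFR-2, with total VEGFR-2 as loading control. Detection by ECL.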

HUVEC [13] = test: Antiangiogenic activity in human HUVEC cells assessed as reduction in capillary-like tubular network formation at 0.1 uM after 6 hrs by phase-contrast microscopy; assay type: functional, cell-based
Procedure, shortened: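 HUVECs trypsinized and seeded at 40000/well on Matrigel polymerized 0.5 h at 37 °C. Cells held 6 h at 37 °C in M199 with 5% FBS, with compound or DMSO. Tube formation viewed and photographed by phase-contrast microscopy at 200 magnification. Three independent experiments.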

Thoracic aorta = test: Antiangiogenic activity in Sprague-Dawley rat thoracic aorta ring assessed as reduction in micro-vessel growth at 5 uM treated every day for 6 days by matrigel-based inverted microscopic analysis relative to control; assay type: functional, tissue-based
Procedure, shortened: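 Aortas taken from 4–6-week-old Sprague–Dawley rats, cut into 1-mm rings and embedded in Matrigel. Rings held 30 min at 37 °C, 5% CO2, then treated daily for 6 days with compound or 0.5% DMSO vehicle. Microvessel outgrowth photographed on day 7 at ×200. Three independent experiments.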

[14] = molecular target: Histone deacetylase 1/2/3 (Homo sapiens) (UniProt Q13547+O15379+Q92769); conditions: HeLa, at 100 nM
HT-29 [15] = test: Antitumor activity against human HT-29 cells xenografted in BALB/c nu mouse assessed as tumor growth level at 100 mg/kg, po administered for 25 consecutive days measured every 3 days during compound dosing relative to control; assay type: functional
Procedure, shortened: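 HT-29 cells (1×10^7) implanted s.c. in right flank of male BALB/c-nu mice aged 5–6 weeks. At about 100 mm³ (day 10), mice randomized 6 per group and dosed orally for 25 consecutive days. Controls received PBS with 5% DMSO. T/C is mean RTV (Vt/V0) treated over control. TGI taken from final tumor weights. Student's two-tailed t test.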

T1 sequence (P35968 whole entry): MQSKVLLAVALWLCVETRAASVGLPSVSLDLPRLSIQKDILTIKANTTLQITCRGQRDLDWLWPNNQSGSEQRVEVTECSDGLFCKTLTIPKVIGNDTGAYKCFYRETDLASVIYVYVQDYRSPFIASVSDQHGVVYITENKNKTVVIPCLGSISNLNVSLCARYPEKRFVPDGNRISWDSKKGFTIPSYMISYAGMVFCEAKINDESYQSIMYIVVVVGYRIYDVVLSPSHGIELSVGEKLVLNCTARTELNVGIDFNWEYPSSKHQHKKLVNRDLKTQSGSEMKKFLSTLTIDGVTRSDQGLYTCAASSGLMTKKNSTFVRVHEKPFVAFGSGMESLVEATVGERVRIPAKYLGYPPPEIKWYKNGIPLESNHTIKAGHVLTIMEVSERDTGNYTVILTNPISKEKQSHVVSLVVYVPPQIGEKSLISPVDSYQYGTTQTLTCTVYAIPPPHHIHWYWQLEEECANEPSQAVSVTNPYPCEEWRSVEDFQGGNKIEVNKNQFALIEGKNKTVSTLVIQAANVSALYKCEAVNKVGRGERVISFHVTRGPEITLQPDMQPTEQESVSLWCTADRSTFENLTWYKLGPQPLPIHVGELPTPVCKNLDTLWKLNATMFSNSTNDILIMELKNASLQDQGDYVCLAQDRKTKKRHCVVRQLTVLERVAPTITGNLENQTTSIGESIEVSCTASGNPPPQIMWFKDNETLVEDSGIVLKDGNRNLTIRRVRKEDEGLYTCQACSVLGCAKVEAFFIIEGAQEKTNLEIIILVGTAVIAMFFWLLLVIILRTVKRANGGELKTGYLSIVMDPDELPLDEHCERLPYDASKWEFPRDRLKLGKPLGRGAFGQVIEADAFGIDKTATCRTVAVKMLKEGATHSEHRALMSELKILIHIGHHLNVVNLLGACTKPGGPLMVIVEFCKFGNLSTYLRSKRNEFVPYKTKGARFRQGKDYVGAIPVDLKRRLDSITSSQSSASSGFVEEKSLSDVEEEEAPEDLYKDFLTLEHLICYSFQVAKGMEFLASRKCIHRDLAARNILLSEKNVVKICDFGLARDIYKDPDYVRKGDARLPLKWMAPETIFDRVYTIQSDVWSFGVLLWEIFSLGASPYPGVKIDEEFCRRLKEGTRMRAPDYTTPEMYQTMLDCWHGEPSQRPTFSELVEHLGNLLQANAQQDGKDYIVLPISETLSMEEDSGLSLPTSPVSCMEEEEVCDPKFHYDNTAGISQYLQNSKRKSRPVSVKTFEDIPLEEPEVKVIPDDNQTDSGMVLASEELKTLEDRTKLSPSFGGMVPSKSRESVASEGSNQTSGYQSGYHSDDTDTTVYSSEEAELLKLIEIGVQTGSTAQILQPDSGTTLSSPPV
Sequence of Histone deacetylase 2 (Q92769 whole entry): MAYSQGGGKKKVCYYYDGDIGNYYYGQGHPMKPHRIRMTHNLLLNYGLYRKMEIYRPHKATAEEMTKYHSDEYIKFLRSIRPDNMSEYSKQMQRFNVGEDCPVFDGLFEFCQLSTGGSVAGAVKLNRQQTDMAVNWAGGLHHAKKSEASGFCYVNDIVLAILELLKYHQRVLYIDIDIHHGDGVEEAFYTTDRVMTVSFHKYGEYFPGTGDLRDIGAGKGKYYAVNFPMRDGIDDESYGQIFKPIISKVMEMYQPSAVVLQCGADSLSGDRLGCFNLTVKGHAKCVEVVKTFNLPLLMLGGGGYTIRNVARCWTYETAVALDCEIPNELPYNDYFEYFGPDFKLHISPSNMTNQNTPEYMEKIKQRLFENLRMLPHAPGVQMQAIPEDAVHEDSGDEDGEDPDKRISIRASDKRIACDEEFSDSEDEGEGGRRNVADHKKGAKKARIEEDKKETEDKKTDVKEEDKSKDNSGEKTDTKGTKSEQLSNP
Sequence of Macrophage colony-stimulating factor 1 receptor (P07333 whole entry): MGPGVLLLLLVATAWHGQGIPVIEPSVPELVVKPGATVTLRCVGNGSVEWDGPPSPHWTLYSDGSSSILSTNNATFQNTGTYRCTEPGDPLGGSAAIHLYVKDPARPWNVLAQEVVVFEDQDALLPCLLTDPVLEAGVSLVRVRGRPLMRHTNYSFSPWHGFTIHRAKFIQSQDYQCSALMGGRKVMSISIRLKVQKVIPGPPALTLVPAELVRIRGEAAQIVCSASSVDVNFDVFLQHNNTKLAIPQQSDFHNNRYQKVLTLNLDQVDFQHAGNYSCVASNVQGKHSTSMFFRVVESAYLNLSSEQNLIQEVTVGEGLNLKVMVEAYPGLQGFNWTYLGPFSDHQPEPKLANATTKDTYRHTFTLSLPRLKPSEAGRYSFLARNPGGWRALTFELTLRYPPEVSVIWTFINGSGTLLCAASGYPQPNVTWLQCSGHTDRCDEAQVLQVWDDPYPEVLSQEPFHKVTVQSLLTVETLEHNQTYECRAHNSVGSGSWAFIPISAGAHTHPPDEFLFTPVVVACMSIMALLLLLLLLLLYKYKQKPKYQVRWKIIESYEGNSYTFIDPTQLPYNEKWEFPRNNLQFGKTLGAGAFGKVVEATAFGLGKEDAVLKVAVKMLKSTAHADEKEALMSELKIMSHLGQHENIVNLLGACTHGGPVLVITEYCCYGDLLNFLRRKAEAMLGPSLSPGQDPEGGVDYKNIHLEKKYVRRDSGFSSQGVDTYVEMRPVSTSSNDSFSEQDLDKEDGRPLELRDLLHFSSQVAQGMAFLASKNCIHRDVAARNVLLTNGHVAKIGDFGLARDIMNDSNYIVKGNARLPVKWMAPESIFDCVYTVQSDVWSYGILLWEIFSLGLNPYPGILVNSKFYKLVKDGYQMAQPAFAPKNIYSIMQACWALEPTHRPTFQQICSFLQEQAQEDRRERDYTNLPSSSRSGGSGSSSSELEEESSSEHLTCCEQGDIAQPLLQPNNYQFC
Sequence of Vascular endothelial growth factor receptor 1 (P17948 whole entry): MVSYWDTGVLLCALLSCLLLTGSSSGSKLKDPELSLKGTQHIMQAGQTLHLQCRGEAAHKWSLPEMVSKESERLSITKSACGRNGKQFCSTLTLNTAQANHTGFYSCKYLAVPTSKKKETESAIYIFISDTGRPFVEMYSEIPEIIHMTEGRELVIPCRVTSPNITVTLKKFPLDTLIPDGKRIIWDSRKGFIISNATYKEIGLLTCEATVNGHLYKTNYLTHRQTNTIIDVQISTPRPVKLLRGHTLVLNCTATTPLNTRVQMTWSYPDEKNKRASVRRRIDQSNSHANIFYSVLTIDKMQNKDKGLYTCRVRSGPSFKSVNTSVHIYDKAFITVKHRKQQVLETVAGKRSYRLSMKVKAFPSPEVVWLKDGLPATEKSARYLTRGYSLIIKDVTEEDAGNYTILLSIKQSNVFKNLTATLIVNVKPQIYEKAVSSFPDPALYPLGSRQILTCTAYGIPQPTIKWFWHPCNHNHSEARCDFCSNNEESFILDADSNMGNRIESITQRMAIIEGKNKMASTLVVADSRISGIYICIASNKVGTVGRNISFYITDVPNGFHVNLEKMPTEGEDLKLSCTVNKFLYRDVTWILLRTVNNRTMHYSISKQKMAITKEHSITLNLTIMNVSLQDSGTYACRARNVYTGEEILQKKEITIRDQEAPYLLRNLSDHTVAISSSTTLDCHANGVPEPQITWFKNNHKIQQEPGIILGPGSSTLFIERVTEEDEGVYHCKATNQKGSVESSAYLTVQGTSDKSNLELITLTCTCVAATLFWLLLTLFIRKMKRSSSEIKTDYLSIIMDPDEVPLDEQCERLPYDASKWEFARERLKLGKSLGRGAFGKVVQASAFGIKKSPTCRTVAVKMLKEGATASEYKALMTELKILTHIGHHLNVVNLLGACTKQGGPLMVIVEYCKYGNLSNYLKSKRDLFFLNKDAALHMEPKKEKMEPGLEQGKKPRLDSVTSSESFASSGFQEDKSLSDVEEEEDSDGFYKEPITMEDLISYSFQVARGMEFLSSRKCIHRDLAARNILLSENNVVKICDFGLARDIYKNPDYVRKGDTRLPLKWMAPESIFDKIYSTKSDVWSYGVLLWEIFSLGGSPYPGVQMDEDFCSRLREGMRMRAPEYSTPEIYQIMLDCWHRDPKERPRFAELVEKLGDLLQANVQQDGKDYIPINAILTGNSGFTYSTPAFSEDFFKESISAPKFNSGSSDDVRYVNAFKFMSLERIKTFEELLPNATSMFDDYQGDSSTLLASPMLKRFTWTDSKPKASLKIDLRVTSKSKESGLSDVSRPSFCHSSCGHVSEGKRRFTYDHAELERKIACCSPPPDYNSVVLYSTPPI
Sequence of Histone deacetylase 8 (Q9BY41 whole entry): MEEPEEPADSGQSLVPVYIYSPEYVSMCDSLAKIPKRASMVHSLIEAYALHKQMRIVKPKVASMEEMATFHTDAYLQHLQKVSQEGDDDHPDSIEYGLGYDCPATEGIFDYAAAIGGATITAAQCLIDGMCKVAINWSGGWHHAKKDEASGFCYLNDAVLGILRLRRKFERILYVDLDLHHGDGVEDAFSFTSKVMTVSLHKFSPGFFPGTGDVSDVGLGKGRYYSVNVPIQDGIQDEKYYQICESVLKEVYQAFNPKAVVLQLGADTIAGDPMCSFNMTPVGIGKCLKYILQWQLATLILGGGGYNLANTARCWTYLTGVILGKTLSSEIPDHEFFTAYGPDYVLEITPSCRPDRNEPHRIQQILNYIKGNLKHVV

Q: Cc1c2ccc(N(C)c3ccnc(Nc4ccc(C(=O)NCCCCCCC(=O)NO)cc4)n3)cc2nn1C was tested. Which IC50 (Histone deacetylase) did it give?
A: 3.3 nM

Q: What about the inhibition [1] of the same compound?
A: 93%

Q: And the IC50 (HT-29 [2])?
A: 2510 nM

Q: What about the IC50 (ACHN) of the same compound?
A: > 5000 nM

Q: What about the IC50 (AGS) of the same compound?
A: 4440 nM

Q: And the IC50 (HeLa)?
A: 4360 nM

Q: What about the IC50 (PC-3) of the same compound?
A: 1690 nM

Q: And the IC50 (MDA-MB-231)?
A: 2960 nM

Q: What about the IC50 (HT-1080) of the same compound?
A: 1970 nM

Q: What about the IC50 (KG-1) of the same compound?
A: 1600 nM

Q: What about the IC50 (HEL) of the same compound?
A: 2800 nM

Q: What about the IC50 (MOLT-4) of the same compound?
A: 310 nM

Q: And the IC50 (K562)?
A: 990 nM

Q: What about the IC50 (HUVEC [3]) of the same compound?
A: 21100 nM

Q: And the IC50 (Histone deacetylase 2)?
A: 380 nM

Q: And the IC50 [4]?
A: 72 nM

Q: What about the IC50 (Histone deacetylase 8) of the same compound?
A: 1660 nM

Q: And the IC50 [5]?
A: 46 nM

Q: And the IC50 [6]?
A: 35 nM

Q: And the IC50 [7]?
A: 113 nM

Q: And the IC50 [8]?
A: 111 nM

Q: What about the IC50 [9] of the same compound?
A: 409 nM

Q: What about the IC50 [10] of the same compound?
A: 581 nM

Q: And the IC50 [11]?
A: 163 nM

Q: What about the inhibition [12] of the same compound?
A: Active

Q: And the Activity (HUVEC [13])?
A: Active

Q: And the Activity (Thoracic aorta)?
A: Active

Q: What about the inhibition [14] of the same compound?
A: Active

Q: Which results are given for O=C(CCCCCCC(=O)Nc1ccccc1)NO [VORINOSTAT]?
A: inhibition [12]: inactive; T/C (HT-29 [15]): 66%
